Compound activity as filed in PubChem BioAssay.
Sampled rows, rich in hits. Any-hit rate of the full collection: about 2.8%.
MC4R antag cAMP: human MC4R antagonism in cAMP assay; P32245; MC4R-expressing cells, MTII-stimulated cAMP, LANCE TR-FRET; inhibition, % at 6.5 µM; actives 0.48% (n = 360,000);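 active means inhibition above its plate's cutoff, the mean of tested wells on that plate plus 3 SD, cut at about 29% in these data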;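 further: 0% = Melanotan II alone and 100% = Melanotan II plus saturating MCL0020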
Target sequence (P32245 whole entry, looked up): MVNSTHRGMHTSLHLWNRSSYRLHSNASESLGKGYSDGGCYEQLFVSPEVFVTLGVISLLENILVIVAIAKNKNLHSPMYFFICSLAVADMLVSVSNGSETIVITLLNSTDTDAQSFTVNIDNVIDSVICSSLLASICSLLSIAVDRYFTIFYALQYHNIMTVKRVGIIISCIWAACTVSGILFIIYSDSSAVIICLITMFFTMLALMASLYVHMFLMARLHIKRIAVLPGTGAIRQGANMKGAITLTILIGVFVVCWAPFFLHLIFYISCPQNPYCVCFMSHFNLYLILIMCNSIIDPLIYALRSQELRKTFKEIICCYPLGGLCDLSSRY
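Test system: U2OS cells stably expressing human melanocortin 4 receptor (MC4R); also added: Melanotan II challenge; compound: 6.5 µM single dose; timing: 30-min compound preincubation, 1-h Melanotan II challenge, 1-h detection, room temperature; signal: Eu-cAMP/anti-cAMP TR-FRET, emission 671 nm; repeats: one well per compound, no replicates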
MC4R barr agon: activates human MC4R beta-arrestin recruitment | U2OS MC4R beta-arrestin complementation, luminescence; percent of melanotan II response, DMSO zero | activation, % at 8.9 µM | actives 0.98% (n = 360,000) | AID 540308;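 active means activation above a per-plate cutoff, the mean activation of sample wells on that plate plus 3 SD, cut at about 8% in these data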
HTR2A ag: activates the mouse 5-HT2A serotonin receptor; P35363; CHO-K1 mHTR2A beta-arrestin complementation, luminescence; percent of 30 µM serotonin response; activation, % at 7.6 µM; actives 0.66% (n = 360,000);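 active means activation above a run cutoff, the mean activation of all tested compounds plus 3 SD, cut at about 14% in these data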;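 further: 0% = plate median of compound wells and 100% = 30 µM serotonin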
EBI2 block: EBI2 (human) antagonism | P32249 | EBI2 beta-arrestin recruitment, luminescence, 7a,25-OHC stimulated | inhibition, % at 5 µM | actives 0.81% (n = 360,000) | AID 651636; in the data active means inhibition above about 38%;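 further: enzyme fragment complementation signal reports receptor beta-arrestin coupling in cells; 0% = agonist plus DMSO wells and 100% = wells without agonist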
cAMP nonselect: nonselective cAMP signaling inhibitor, MC4R antagonist counter-screen. parental U2OS, forskolin cAMP, LANCE TR-FRET. inhibition, % at 6.5 µM. AID 602193. actives 26% (n = 1,600). shares compounds with MC4R antag cAMP;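 active means mean inhibition over triplicates above the low-control well mean plus 3 SD, set per campaign, cut at about 13% in these data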;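 further: signal is single emission at 671 nm which falls as cellular cAMP rises; 0% = forskolin-stimulated wells and 100% = buffer without forskolin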
MC4R cAMP antag: human MC4R cAMP antagonism confirmation | shares compounds with MC4R antag cAMP | MC4R-expressing cells, MTII-stimulated cAMP, TR-FRET | inhibition, % at 6.5 µM | actives 27% (n = 1,600) | AID 602195; in the data active means inhibition above about 29%;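 further: 0% = agonist stimulated wells alone and 100% = agonist stimulated wells plus saturating reference antagonist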
Active calls of the source: *.

`COC(=O)COc1cccc(NC(=O)C(c2ccccc2)c2ccccc2)c1` gave MC4R antag cAMP 29*, MC4R barr agon 2, HTR2A ag -3, EBI2 block 10, cAMP nonselect 7 and MC4R cAMP antag 15.
Screening Cc1cccnc1NC(=O)C(C)N1C(=O)c2ccccc2C1=O (stereo not given) returned MC4R antag cAMP 31*, MC4R barr agon 1, HTR2A ag -2, EBI2 block 4, cAMP nonselect -5 and MC4R cAMP antag -18.
For Cc1cccc(C)c1NC(=O)COC(=O)COc1ccc2c(C)cc(=O)oc2c1 the results were MC4R antag cAMP 13, MC4R barr agon 0, HTR2A ag 6 and EBI2 block -3.
Screening CCOC(=O)c1cc([N+](=O)[O-])cc([N+](=O)[O-])c1Sc1ncnc2nc[nH]c12 returned MC4R antag cAMP 58*, MC4R barr agon -3, HTR2A ag -2, EBI2 block -44, cAMP nonselect 47* and MC4R cAMP antag 47*.
`COc1cccc(C(c2sc3nc(C)nn3c2O)N2CCc3ccccc3C2)c1` (stereo not given) gave MC4R antag cAMP 33*, MC4R barr agon 1, HTR2A ag -7, EBI2 block 5, cAMP nonselect 0 and MC4R cAMP antag -8.
Screening CCCOC(=O)c1c(NC(=O)/C=C/c2cnn(C)c2C)sc(C(=O)OCC)c1C returned MC4R antag cAMP 7, MC4R barr agon 0, HTR2A ag 2 and EBI2 block 16.
For COc1ccccc1-c1cc2nc(-c3ccccc3)cc(N3CCN(C(=O)c4ccoc4)CC3)n2n1 the results were MC4R antag cAMP 30*, MC4R barr agon 0, HTR2A ag -2, EBI2 block 12, cAMP nonselect 3 and MC4R cAMP antag 8.
`O=C(/C=C/c1ccc(-c2ccccc2[N+](=O)[O-])o1)c1ccccc1` gave MC4R antag cAMP 30*, MC4R barr agon 0, HTR2A ag -4, EBI2 block -12, cAMP nonselect 1 and MC4R cAMP antag 4.
COc1cc(C2NCC(c3ccc(Cl)cc3Cl)c3c2[nH]c2ccccc32)cc(OC)c1OC (stereo not given) was read as MC4R antag cAMP 36*, MC4R barr agon 6, HTR2A ag -4, EBI2 block 6, cAMP nonselect 6 and MC4R cAMP antag 11.
CCOC(=O)C1=C(c2ccccc2)NC(=O)NC1c1ccc(O)c(OCC)c1 (stereo not given) was read as MC4R antag cAMP 11, MC4R barr agon -2, HTR2A ag 3 and EBI2 block -10.
For O=C(N/N=C/c1c[nH]c2ccccc12)c1sc2ccccc2c1Cl the results were MC4R antag cAMP 3, MC4R barr agon -1, HTR2A ag -6 and EBI2 block 4.
For COc1ccc(CNC(=O)CCc2c(C)nc3cc(-c4ccccc4OC)nn3c2C)cc1 the results were MC4R antag cAMP -3, MC4R barr agon 2, HTR2A ag 1 and EBI2 block 10.
CCN(CC(=O)Nc1c(F)cccc1F)C(=O)/C=C/c1ccc(OCC#N)c(OC)c1 was read as MC4R antag cAMP -1, MC4R barr agon -2, HTR2A ag -2 and EBI2 block 0.
For CSc1ncc(Cl)c(C(=O)Nc2nnc(SC/C=C/c3ccccc3)s2)n1 the results were MC4R antag cAMP 4, MC4R barr agon -1, HTR2A ag 0 and EBI2 block -1.
`CC(C)(C)c1ccc(C(=O)O)c(C(=O)c2ccc(C(=O)O)cc2)c1` gave MC4R antag cAMP 12, MC4R barr agon 0, HTR2A ag -1 and EBI2 block -6.
Screening COc1ccc(-c2cc(NC=O)c3ncc(-c4cccc(C(=O)NCCN(C)C)c4)n3c2)c(OC)c1 returned MC4R antag cAMP -18, MC4R barr agon 5, HTR2A ag -9 and EBI2 block 0.
For COC(=O)c1ccc(COC(=O)CNS(=O)(=O)c2ccc(C)cc2)cc1 the results were MC4R antag cAMP 40*, MC4R barr agon 1, HTR2A ag 1, EBI2 block -10, cAMP nonselect 19* and MC4R cAMP antag 26.
For CC1CCCCC1NC(=O)/C(C#N)=C/c1ccccc1F (stereo not given) the results were MC4R antag cAMP 35*, MC4R barr agon -2, HTR2A ag -1, EBI2 block 6, cAMP nonselect 5 and MC4R cAMP antag 14.
Screening Cc1ccc(/C=C2/NC(=O)N(Cc3ccccc3)C2=O)s1 returned MC4R antag cAMP 8, MC4R barr agon 0, HTR2A ag -1 and EBI2 block 7.
For O=C(Nc1cccc(OC(F)(F)F)c1)C1Cc2c(-c3ccc4c(c3)OCO4)ccnc2O1 (stereo not given) the results were MC4R antag cAMP 1, MC4R barr agon 3, HTR2A ag -3 and EBI2 block 2.
For COCCn1c(SCC(=O)NC2CCCCC2C)nnc1-c1ccncc1 (stereo not given) the results were MC4R antag cAMP 29*, MC4R barr agon 0, HTR2A ag -5, EBI2 block 3, cAMP nonselect 0 and MC4R cAMP antag -4.
`COc1ccc(N(C(=O)c2ccco2)C(C(=O)NC2CCCC2)c2cccs2)c(OC)c1` (stereo not given) gave MC4R antag cAMP 27, MC4R barr agon 0, HTR2A ag -1 and EBI2 block -4.
COc1ccc([C@H]2CC(=O)C=C(c3ccc(OC)nc3)C2)cc1 was read as MC4R antag cAMP -2, MC4R barr agon 0, HTR2A ag 8 and EBI2 block 34.
For CCOC(=O)C1CC(=NO)c2ccc(OC)c(OC)c2C1 (stereo not given) the results were MC4R antag cAMP -9, MC4R barr agon -1, HTR2A ag -1 and EBI2 block -14.
For CC1CCCN(C(=O)CCS(=O)(=O)c2ccc3c(c2)NC(=O)C(C)S3)C1 (stereo not given) the results were MC4R antag cAMP 6, MC4R barr agon -3, HTR2A ag 2 and EBI2 block -5.
